Drawing on ChEMBL document CHEMBL1240446, “Synthesis and biological activities of novel amine-derived bis-azoles as potential antibacterial and antifungal agents” (2010), this text covers MIC for one compound.

Common to all, as to format: functional
For assay [1], the system named is Bacillus subtilis. Kind of assay: Antibacterial activity against Bacillus subtilis ATCC 21216 after 24 hrs by micro-broth dilution method. The following applies: ATCC 21216, 24 h. Put shortly: (§1)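 MIC by broth microdilution following NCCLS methods. Inoculum adjusted in sterile saline to 1×10^4–1×10^5 CFU. Compounds from DMSO stocks, two-fold serial dilutions in Mueller-Hinton broth at 256 down to 0.25 µg/mL. Incubation 37 °C, 24 h. DMSO solvent control at matching dilutions. Growth read visually and spectrophotometrically. MIC is the lowest concentration arresting growth.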
On the technique in general: In broth dilution the organism is exposed to a series of concentrations in liquid medium.

The subject of assay [2] is Staphylococcus aureus. Kind of assay: Antibacterial activity against methicillin-resistant Staphylococcus aureus N315 after 24 hrs by micro-broth dilution method. The following applies: N315, 24 h. The method in brief: (§2)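 Broth microdilution per NCCLS in Mueller-Hinton broth. Inoculum adjusted in sterile saline to 1×10^4–1×10^5 CFU. Compounds taken from DMSO stocks and serially diluted two-fold to final 256–0.25 µg/mL (11 levels). Incubation 37 °C, 24 h, with a DMSO solvent control. Growth read visually and spectrophotometrically. MIC is the lowest concentration that arrests growth.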

The subject of assay [3] is Staphylococcus aureus. The assay is described as follows: Antibacterial activity against Staphylococcus aureus ATCC 29213 after 24 hrs by micro-broth dilution method. The following applies: ATCC 29213, 24 h. The method in brief: as §2
The subject of assay [4] is Escherichia coli. Kind of assay: Antibacterial activity against Escherichia coli ATCC 25922 after 24 hrs by micro-broth dilution method. The following applies: ATCC 25922, 24 h. Put shortly:
as §1

In assay [5] the test system is Pseudomonas aeruginosa. Kind of assay: Antibacterial activity against Pseudomonas aeruginosa ATCC 27853 after 24 hrs by micro-broth dilution method. The following applies: ATCC 27853, 24 h. The method in brief: as §1
Assay [6] concerns Candida albicans. Kind of assay: Antifungal activity against Candida albicans ATCC 76615 after 24 hrs by micro-broth dilution method. The following applies: ATCC 76615, 24 h. The method in brief:
(§3)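 Broth microdilution per NCCLS. Spore suspension in sterile distilled water, taken from 1-day-old cultures on Sabouraud agar, final 1–5×10^3 spores/mL. Compounds diluted from stocks in RPMI 1640 to eleven concentrations, 0.25–256 µg/mL. Incubation 35 °C, 24 h. Growth scored visually and spectrophotometrically. MIC is the lowest concentration arresting fungal growth.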

Assay [7] deals with Aspergillus fumigatus. Kind of assay: Antifungal activity against Aspergillus fumigatus ATCC 96918 after 24 hrs by micro-broth dilution method. The following applies: ATCC 96918, 24 h. Put shortly: as §3
In assay [8] the test system is Bacillus. Kind of assay: Antibacterial activity against Bacillus proteus ATCC 13315 after 24 hrs by micro-broth dilution method. The following applies: ATCC 13315, 24 h. Put shortly: as §1

Usually MIC stands for the smallest concentration in the dilution series that meets the test's criterion for growth inhibition. Read a high MIC as a less susceptible organism. On to `Clc1ccc(CN(CCn2ccnc2)CCn2ccnc2)cc1Cl.O=[N+]([O-])O`, for which the MIC in assay [1] was 16 µg/mL; in assay [2], 16 µg/mL; in assay [3], 16 µg/mL; in assay [4], 4 µg/mL; in assay [5] it was 64 µg/mL; in assay [6], greater than 256 µg/mL. Further, the results for the MIC in assay [7] and in assay [8] were 64 µg/mL and 32 µg/mL, respectively.
